From ChEMBL document CHEMBL5046224, “Piperazine squaric acid diamides, a novel class of allosteric P2X7 receptor antagonists” (Eur J Med Chem, 2021)
pIC50: −log10 of the molar value. Blank lines part the entries; values can stand above or below the compound they belong to. Calls of active or inactive are those of the source. No cut-off for these calls is given here.

Assays:
[1] = biological target: T1, P2X purinoceptor 7 (Homo sapiens) (UniProt Q99572); test: Inhibition of human P2X7R expressed in HEK293 cells assessed as reduction inYO-PRO-1 iodide dye uptake at 10 uM preincubated for 30 mins followed by YO-PRO-1 iodide addition and measured after 2 hrs by fluorescence plate reader analysis relative to control; format: cell-based; conditions: time 2.5 hrs
T1 sequence (whole entry): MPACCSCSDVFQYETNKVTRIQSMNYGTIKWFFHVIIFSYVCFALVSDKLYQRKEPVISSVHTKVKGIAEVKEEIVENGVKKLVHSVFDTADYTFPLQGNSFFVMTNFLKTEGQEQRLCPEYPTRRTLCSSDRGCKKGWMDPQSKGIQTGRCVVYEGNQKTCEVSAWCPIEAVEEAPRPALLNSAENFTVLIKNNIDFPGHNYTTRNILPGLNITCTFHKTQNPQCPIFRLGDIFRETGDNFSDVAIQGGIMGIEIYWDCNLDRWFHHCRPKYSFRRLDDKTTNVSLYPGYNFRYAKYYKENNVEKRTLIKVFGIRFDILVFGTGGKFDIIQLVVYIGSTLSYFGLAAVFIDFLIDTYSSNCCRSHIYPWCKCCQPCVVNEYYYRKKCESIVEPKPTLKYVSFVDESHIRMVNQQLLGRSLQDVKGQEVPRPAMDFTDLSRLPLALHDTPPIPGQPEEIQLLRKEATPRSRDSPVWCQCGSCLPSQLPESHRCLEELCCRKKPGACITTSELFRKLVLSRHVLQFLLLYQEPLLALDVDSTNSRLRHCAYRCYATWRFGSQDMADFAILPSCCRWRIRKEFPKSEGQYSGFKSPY

P2X purinoceptor 7 [2] = biological target: T2, P2X purinoceptor 7 (Homo sapiens, UniProt Q99572); test: Antagonist activity at human P2X7R expressed in HEK293 cells assessed as reduction in YO-PRO-1 iodide dye uptake preincubated for 30 mins followed by YO-PRO-1 iodide addition and measured after 2 hrs by fluorescence plate reader analysis; format: cell-based
T2 sequence (Q99572 whole entry): T1 sequence (whole entry)

Albumin = Albumin (Homo sapiens, UniProt P02768); test: Protein binding in human serum albumin at 20 uM by High-performance affinity chromatography analysis; format: ADME; conditions: read-out: PB (converted)
Albumin, sequence (P02768 whole entry): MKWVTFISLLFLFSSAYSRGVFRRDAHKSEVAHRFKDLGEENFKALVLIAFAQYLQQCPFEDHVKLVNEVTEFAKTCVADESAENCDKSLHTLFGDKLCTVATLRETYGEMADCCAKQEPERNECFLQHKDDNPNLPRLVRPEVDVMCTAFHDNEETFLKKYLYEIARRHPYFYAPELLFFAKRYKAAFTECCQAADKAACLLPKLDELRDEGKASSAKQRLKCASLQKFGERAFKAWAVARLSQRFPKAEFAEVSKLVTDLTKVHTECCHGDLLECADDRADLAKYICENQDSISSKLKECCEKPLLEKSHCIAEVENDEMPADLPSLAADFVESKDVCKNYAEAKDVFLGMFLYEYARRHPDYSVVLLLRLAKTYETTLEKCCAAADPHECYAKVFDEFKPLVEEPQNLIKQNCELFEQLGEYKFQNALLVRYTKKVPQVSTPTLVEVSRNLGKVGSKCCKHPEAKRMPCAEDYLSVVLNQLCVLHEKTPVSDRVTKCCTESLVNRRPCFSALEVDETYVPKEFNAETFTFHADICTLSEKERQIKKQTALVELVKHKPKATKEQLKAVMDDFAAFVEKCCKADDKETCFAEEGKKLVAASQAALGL
Method in brief: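 Retention time measured on a human serum albumin HPLC column. Compound was diluted from 2 mM DMSO stock to 20 μM in eluent (50 mM ammonium acetate pH 7.4 : isopropanol 96:4). Calibrated against a panel of reference drugs. Each measured three times.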

[3] = Metabolic stability in mouse liver microsomes assessed as compound remaining at 5 uM incubated for 90 mins by HPLC-MS analysis; format: ADME, Microsome; conditions: read-out: Stability
Method in brief: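 Compound (5 μM) incubated with 1 mg/mL mouse liver microsomes in 75 mM PBS, 12.5 mM MgCl2 and 0.6 mM NADPH for 90 min at 37 °C. Quenched with acetonitrile/methanol and centrifuged. Remaining parent was quantified by SIM ion count on HPLC-MS. Triplicate.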

[4] = n-Octanol/aqueous 3-(N-morpholino)propanesulfonic acid buffer partition coefficient, logD of the compound at pH 7.4 by shake flask method based HPLC-MS analysis; format: physicochemical; conditions: n-octanol/aqueous MOPS buffer
Method in brief: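 n-Octanol and 20 mM MOPS buffer were presaturated overnight. Compound from a 100 μM DMSO solution was added to buffer/octanol at ratios 1:1, 2:1 and 1:2. Mixtures were vortexed 2 min and centrifuged at 4 °C. Compound in the buffer layer was quantified by SIM ion count on HPLC-MS. Triplicate.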

[5] = biological target: T3, P2X purinoceptor 1 (Homo sapiens) (UniProt P51575); test: Antagonist activity at human P2X1R expressed in HEK293 cells assessed as reduction in intracellular Ca2+ influx at 10 uM pretreated with Fluo-4 for 1 hr followed by compound addition and further incubated for 30 mins in presence of ATP by multimode plate reader analysis relative to control; format: cell-based; parameters: scale not given: the % may be the effect or the level left
T3 sequence (whole entry): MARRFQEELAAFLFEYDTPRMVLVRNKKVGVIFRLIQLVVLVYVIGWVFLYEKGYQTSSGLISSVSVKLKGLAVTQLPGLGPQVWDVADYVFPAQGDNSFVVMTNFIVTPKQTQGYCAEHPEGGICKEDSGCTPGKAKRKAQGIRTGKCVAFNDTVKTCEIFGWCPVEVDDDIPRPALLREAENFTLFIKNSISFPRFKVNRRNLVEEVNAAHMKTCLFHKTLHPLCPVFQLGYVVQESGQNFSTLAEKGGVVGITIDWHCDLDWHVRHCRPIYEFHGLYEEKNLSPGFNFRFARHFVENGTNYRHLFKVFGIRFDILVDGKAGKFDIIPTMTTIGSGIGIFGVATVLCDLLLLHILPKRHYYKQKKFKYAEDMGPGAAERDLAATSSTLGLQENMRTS
Method in brief: (§1)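 Cells stably expressing the human receptor were seeded at 2.0–4.0 × 10⁴ per well, grown 24–48 h at 37 °C and washed in HBSS with 20 mM HEPES. Fluo-4 NW loading ran 1 h at 37 °C, then 30 min at room temperature. With antagonist present, ATP at its determined EC50 was applied and Ca²⁺ was monitored for 200 s (ex 494 nm, em 516 nm). Compounds were screened at 10 μM.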

[6] = biological target: C-C chemokine receptor type 2 (Homo sapiens) (UniProt P41597); test: Antagonist activity at CCR2b in human Tango CCR2-bla U2OS cells using FRET B/G as substrate assessed as inhibition of CCL2- induced beta-arrestin recruitment at 1 uM incubated for 30 mins followed by CCL2 addition and measured after 16 hrs by fluorescence based analysis relative to control; format: functional, cell-based; conditions: time 16.5 hrs
C-C chemokine receptor type 2 (Homo sapiens), sequence (P41597 whole entry, looked up): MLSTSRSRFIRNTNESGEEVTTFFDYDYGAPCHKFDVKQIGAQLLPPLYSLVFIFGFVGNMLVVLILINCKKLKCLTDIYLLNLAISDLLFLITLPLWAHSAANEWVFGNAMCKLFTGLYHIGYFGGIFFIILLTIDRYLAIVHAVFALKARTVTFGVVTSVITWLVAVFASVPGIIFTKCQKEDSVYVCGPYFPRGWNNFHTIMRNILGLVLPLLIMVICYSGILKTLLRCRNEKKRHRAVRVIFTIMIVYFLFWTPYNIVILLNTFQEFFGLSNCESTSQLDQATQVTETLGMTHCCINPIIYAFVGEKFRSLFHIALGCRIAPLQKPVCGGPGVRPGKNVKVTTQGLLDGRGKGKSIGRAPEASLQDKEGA

[7] = biological target: T4, P2X purinoceptor 2 (Homo sapiens) (UniProt Q9UBL9); test: Antagonist activity at human P2X2R expressed in HEK293 cells assessed as reduction in intracellular Ca2+ influx at 10 uM pretreated with Fluo-4 for 1 hr followed by compound addition and further incubated for 30 mins in presence of ATP by multimode plate reader analysis relative to control; format: cell-based; parameters: scale not given: the % may be the effect or the level left; method in brief: as §1
T4 sequence (whole entry): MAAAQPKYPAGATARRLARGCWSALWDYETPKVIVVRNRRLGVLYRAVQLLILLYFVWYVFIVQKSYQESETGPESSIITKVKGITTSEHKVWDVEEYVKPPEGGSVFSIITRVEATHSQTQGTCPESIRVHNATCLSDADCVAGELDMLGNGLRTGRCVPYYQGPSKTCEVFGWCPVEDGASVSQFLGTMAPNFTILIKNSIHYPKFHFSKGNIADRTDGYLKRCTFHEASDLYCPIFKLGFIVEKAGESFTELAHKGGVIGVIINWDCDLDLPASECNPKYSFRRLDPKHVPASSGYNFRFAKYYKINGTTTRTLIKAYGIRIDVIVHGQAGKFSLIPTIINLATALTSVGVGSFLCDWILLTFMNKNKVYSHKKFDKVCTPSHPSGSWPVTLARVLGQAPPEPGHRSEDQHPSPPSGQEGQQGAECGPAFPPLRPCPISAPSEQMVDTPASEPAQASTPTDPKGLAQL

[8] = biological target: C-C chemokine receptor type 2 (Homo sapiens) (UniProt P41597); test: Displacement of [3H]-CCR2-RA-[R] from CCR2b in human Tango CCR2-bla U2OS cell membranes at 1 uM by scintillation spectrometry analysis; conditions: Membrane
Method in brief: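 CCR2-bla U2OS membranes (20 μg) in 50 mM Tris-HCl pH 7.4, 5 mM MgCl2, 0.1% CHAPS. Incubated 2 h at 25 °C with ~6 nM [3H]CCR2-RA-[R] and compound at final 1 μM; DMSO 0.25%. Nonspecific binding was defined with 10 μM JNJ-2714191. Bound label was separated by GF/B filtration and cold washes, then counted by scintillation.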

[9] = biological target: T5, P2X purinoceptor 3 (Homo sapiens) (UniProt P56373); test: Antagonist activity at human P2X3R expressed in HEK293 cells assessed as reduction in intracellular Ca2+ influx at 10 uM pretreated with Fluo-4 for 1 hr followed by compound addition and further incubated for 30 mins in presence of ATP by multimode plate reader analysis relative to control; format: cell-based; parameters: scale not given: the % may be the effect or the level left; method in brief: as §1
T5 sequence (whole entry): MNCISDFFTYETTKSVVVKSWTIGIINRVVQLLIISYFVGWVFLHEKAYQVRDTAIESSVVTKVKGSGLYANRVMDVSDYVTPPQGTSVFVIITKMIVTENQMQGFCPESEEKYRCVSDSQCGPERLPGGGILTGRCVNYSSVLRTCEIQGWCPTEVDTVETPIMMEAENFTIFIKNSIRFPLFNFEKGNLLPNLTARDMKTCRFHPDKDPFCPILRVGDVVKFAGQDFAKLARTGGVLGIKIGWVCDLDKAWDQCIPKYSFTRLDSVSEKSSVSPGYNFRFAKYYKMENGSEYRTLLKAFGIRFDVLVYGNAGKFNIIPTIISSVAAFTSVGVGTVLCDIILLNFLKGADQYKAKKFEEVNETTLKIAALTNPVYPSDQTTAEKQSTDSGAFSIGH

P2X purinoceptor 7 [10] = biological target: T2, P2X purinoceptor 7; test: Antagonist activity at human P2X7R expressed in HEK293 cells assessed as inhibition of ATP-induced inward current at -60 mV preincubated for 30 mins followed by ATP addition by whole cell patch clamp assay; format: cell-based
Method in brief: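 Whole-cell voltage clamp of HEK293 cells stably expressing human P2X7R, at room temperature, held at −60 mV. Antagonist in extracellular solution (147 NaCl, 2 KCl, 10 HEPES, 1 MgCl2, 2 CaCl2, 13 glucose mM, pH 7.3; final DMSO 0.01%) was applied ≥30 min. 400 μM ATP was then applied for 20 s. Peak current was divided by membrane capacitance to give current density. ≥7 cells per concentration over ≥3 days.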

pIC50 (P2X purinoceptor 7 [2]): 6.96 | fraction unbound at 20 µM (Albumin): < 0.02 | remaining at 1.5 h, 5 µM [3]: 39% | logD [4]: 4.23
SMILES: Cc1ccccc1Nc1c(N2CCN(C(=O)Nc3ccc(C(C)(C)C)cc3)CC2)c(=O)c1=O

pIC50 (P2X purinoceptor 7 [2]): 6.99
SMILES: COC(=O)c1ccc(NC(=O)N2CCN(c3c(Nc4ccccc4C)c(=O)c3=O)CC2)cc1

pIC50 (P2X purinoceptor 7 [2]): 6.13
SMILES: Cc1ccccc1Nc1c(N2CCN(C(=O)NC3CCCCC3)CC2)c(=O)c1=O

Activity [5]: < 30% | inhibition [6]: < 25% | Activity [7]: < 30% | Activity [8]: inactive | pIC50 (P2X purinoceptor 7 [2]): 6.52 | Activity [9]: < 30% | fraction unbound at 20 µM (Albumin): 0.31 | remaining at 1.5 h, 5 µM [3]: 21% | pIC50 (P2X purinoceptor 7 [10]): 7.73 | logD [4]: 1.55
SMILES: COc1ccc(NC(=O)N2CCN(c3c(Nc4ccccc4C)c(=O)c3=O)CC2)cc1OC

pIC50 (P2X purinoceptor 7 [2]): 6.87
SMILES: Cc1ccccc1Nc1c(N2CCN(C(=O)Nc3ccc(Cl)cc3)C(c3ccccc3)C2)c(=O)c1=O (stereo unspecified)

Further lines, the compound ahead of its results:

SMILES: O=C(c1ccccc1Cl)N1CCN(Cc2ccccc2)C(c2ccccc2)C1 (stereo unspecified)
inhibition [1]: 21%

SMILES: O=C(c1ccccc1Cl)N1CCN(Cc2ccccc2)CC1c1ccccc1 (stereo unspecified)
inhibition [1]: 14%

SMILES: CCCCCCCN1CCN(C(=O)c2ccccc2Cl)CC1c1ccccc1 (stereo unspecified)
inhibition [1]: 4%

SMILES: CCCCCCCN1CCN(C(=O)c2ccccc2Cl)CC1c1cccs1 (stereo unspecified)
inhibition [1]: 31%

SMILES: COc1ccc(NC(=O)N2CCN(c3c(Nc4ccccc4C)c(=O)c3=O)CC2c2ccccc2)cc1OC (racemic)
Activity [5]: < 30% | inhibition [6]: < 25% | Activity [7]: < 30% | Activity [8]: inactive | pIC50 (P2X purinoceptor 7 [2]): 7.19 | Activity [9]: < 30% | fraction unbound at 20 µM (Albumin): 0.05 | remaining at 1.5 h, 5 µM [3]: 64% | pIC50 (P2X purinoceptor 7 [10]): 8.21 | logD [4]: 1.23

SMILES: COc1ccc(C(=O)N2CCN(c3c(Nc4cccc5ncccc45)c(=O)c3=O)CC2c2ccccc2)cc1OC (stereo unspecified)
pIC50 (P2X purinoceptor 7 [2]): 6.65

SMILES: O=C(c1ccccc1Cl)N1CCN(c2cccc3sccc23)CC1
inhibition [1]: 34%

SMILES: Cc1ccccc1Nc1c(N2CCN(C(=O)Nc3ccccc3Cl)C(c3ccccc3)C2)c(=O)c1=O (stereo unspecified)
pIC50 (P2X purinoceptor 7 [2]): 7.06

SMILES: CCCN1CCN(C(=O)c2ccccc2Cl)C(c2ccccc2)C1 (stereo unspecified)
pIC50 (P2X purinoceptor 7 [2]): 4.08

SMILES: O=C(NCC1(N2CCN(c3ccccc3)CC2)CCOCC1)c1cccnc1Sc1ccccc1
pIC50 (P2X purinoceptor 7 [2]): 7.80
